Screening results (PubChem)
An excerpt weighted towards active compounds, which were near 3.2% of everything screened.
UBC13 inh = human UBC13 polyubiquitination inhibition; inhibition, % at 20 µM; P61088; UBC13 polyubiquitin chain formation, TR-FRET; 330,000 compounds, 0.47% hits; in the data active = inhibition above about 45%, passing the limit was not always enough; inconclusive = no clear call, values can overlap the other calls
Target sequence (P61088 whole entry, looked up): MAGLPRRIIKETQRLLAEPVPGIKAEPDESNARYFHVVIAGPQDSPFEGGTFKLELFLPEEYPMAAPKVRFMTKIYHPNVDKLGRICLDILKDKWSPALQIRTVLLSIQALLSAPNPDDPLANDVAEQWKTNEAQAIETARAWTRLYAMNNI
Apaf1 inhib = blocks human Apaf-1 apoptosome activity; AID 489030; O14727; 330,000 compounds, 0.71% hits; reconstituted apoptosome caspase-3 activity, DEVD-Rh110 fluorescence; inhibition, % at 20 µM; active = inhibition of at least 40% at 20 µM;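 also: plate controls were DMSO wells for no effect and DEVD-CHO caspase inhibitor wells for full effect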
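Material: biochemical Apaf-1 apoptosome reconstitution. Medium: Hepes buffer, pH 7.5. Also added: cytochrome c activation, bis-DEVD rhodamine 110 substrate. Timing: 30 min compound preincubation, 50 min activation, room temperature. Measured by: rhodamine 110 fluorescence at Ex 480/Em 540 nm.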
MEKK3 PB1 HTS = modulators (inhibitors or enhancers) of MEK5 binding to human MEKK3 PB1 domain; Q99759; bead-based flow cytometry, Alexa488-MEK5 binding to MEKK3; actives lie on both sides; 0 = blocked by unlabeled MEK5, 100 = vehicle; binding response (% of control), % at 10 µM; 290,000 compounds, 1.4% hits;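 active = binding response more than 3 SD above or below the average of its plate-row segment, actives on both sides; inconclusive = wells at one plate position flagged as instrument error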;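 also: Alexa488 bead fluorescence after subtracting the streptavidin-only scavenger bead signal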
Pemphigus Ab inh = human desmoglein-3 autoantibody binding inhibition | binding (percent of control), % at 10 µM | 310,000 compounds, 0.48% hits | AID 588358 | P32926 | DSG3-coupled beads, scFv-anti-DSG3-GFP binding, flow cytometry; stronger effect = lower value;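 active = binding more than 3 SD below its plate's average and above zero; inconclusive = below that plate limit but binding exactly zero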;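 also: hits lower antibody fragment binding to DSG3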
MEKK2 WT-MEK5 = raises or lowers MEK5 binding to wildtype human MEKK2 PB1 domain | bead flow cytometry, Alexa488-MEK5 binding to MEKK2 WT; actives lie on both sides | binding response (% of control), % at 10 µM | 290,000 compounds, 1.1% hits | AID 1531 | Q9Y2U5; in the data active = binding response below about 67% or above about 130%; inconclusive = no clear call, values can overlap the other calls; inactive = in between
MEKK2mut PB1 HTS = signal of MEK5 binding to mutant human MEKK2 PB1 domain | AID 1530 | bead flow cytometry, Alexa488-MEK5 binding to MEKK2 mutant | percent response, % at 10 µM | 290,000 compounds, 0.35% hits; in the data active = percent response above about 24%, passing the limit was not always enough
Casp3 counter = inhibits human caspase-3 in UBC13 counter-screen; 1,400 compounds, 4% hits; inhibition, % at 20 µM; AID 488856; Recombinant caspase-3, Caspase-Glo 3/7 luminescence, 60 min; shares compounds with UBC13 inh;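 active = mean inhibition across replicates above about 26%, limit read from the data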;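 also: plate controls were DMSO with caspase-3 for no effect and DMSO wells lacking enzyme for full effect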
Target sequence (P42574 whole entry, looked up): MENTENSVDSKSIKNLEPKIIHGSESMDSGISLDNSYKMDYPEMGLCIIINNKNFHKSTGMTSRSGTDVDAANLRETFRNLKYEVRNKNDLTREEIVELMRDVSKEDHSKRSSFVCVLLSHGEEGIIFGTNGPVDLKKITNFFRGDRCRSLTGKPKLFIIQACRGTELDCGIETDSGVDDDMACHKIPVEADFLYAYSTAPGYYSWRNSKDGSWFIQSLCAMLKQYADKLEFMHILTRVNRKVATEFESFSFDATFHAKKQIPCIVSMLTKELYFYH
UBC13 confirm = confirmation of human UBC13 polyubiquitin inhibitors; shares compounds with UBC13 inh; UBC13 polyubiquitination, TR-FRET, biochemical; inhibition, % at 10 µM; 1,400 compounds, 68% hits; AID 488859; in the data active = inhibition above about 45%; inconclusive = no clear call, values can overlap the other calls
* hit, by the source's call; ? = inconclusive; . = no result shown.

SMILES	UBC13 inh	Apaf1 inhib	MEKK3 PB1 HTS	Pemphigus Ab inh	MEKK2 WT-MEK5	MEKK2mut PB1 HTS	Casp3 counter	UBC13 confirm
O=C(NNC(=S)NC(=O)c1ccccc1[N+](=O)[O-])c1ccccc1Cl	48*	-1	110	100	111	0	6	13
c1coc(-c2nc(-c3ccco3)c(-c3ccco3)nc2-c2ccco2)c1	77*	63*	81	88	72	-17	21	64*
CCN1CCN(CCNC(=O)c2ccc3c(c2)N(Cc2ccc(F)cc2)C(=O)/C(=C/c2ccccc2)S3)CC1	65*	37	118	110	278*	117*	2	92*
COc1ccc(Cl)cc1NC(=O)CN1CCC(n2nnc3cc(C)ccc32)CC1	46*	24	99	102	99	0	-1	51*
CC1(CCCN2C(=O)c3ccccc3C2=O)OCCO1	2	-2	.	108	.	.	.	.
CNC[C@@H]1Oc2ccc(NC(=O)Nc3ccccc3)cc2C(=O)N([C@@H](C)CO)C[C@H]1C	16	12	.	106	.	.	.	.
COc1ccccc1-[n+]1c(C)cc(/C=C2\Sc3ccccc3N2C)cc1C	-58	5	91	133	79	6	.	.
O=C(CN1CCOCC1)Nc1ccccc1Sc1ccccc1	2	11	91	101	94	-4	.	.
COc1ccccc1CC(=O)NC1CC(C)(C)NC(C)(C)C1	-12	4	.	108	.	.	.	.
O=S(=O)(Nc1nc2ccccc2[nH]1)c1ccc(Cl)cc1	52*	4	101	102	97	1	-2	49*
COc1ccc(-c2c(C(F)(F)F)nn(C)c2NC(C)=O)cc1	4	-28	102	.	104	0	.	.
CN(C(=O)c1cccc(NC(=O)Cc2ccc(NC(=O)C3CCCN(C(=O)C4CC4)C3)cc2)c1)C1CCCCC1 (stereo unspecified)	.	.	.	110	.	.	.	.
O=C(Nc1cccc(F)c1)c1cc(S(=O)(=O)NCCC2=CCCCC2)ccc1F	48*	22	103	98	96	6	-2	30
CC1(C)CC(=O)C=C(c2ccc(-c3cnn(Cc4ccccc4)c3)cc2)C1=O	.	.	.	110	.	.	.	.
Cc1cc(Sc2nnc(/N=C/N(C)C)s2)c2ccccc2n1	55*	-8	98	91	98	-3	-2	65*
N#Cc1ccsc1NC(=O)C1CCN(C(=O)c2ccc(Cl)cc2)CC1	48*	6	.	102	.	.	-2	79*
CC(=O)N1CCN(c2cc(N3CCCC3)c(F)cc2[N+](=O)[O-])CC1	-110	6	106	121	105	1	.	.
Cc1nnc(SCC(=O)Nc2cc(C(C)(C)C)nn2-c2ccccc2)s1	-11	-4	92	132	95	-2	.	.
CCOC(=O)N1CCN(C(=O)C(=O)Nc2sc3c(c2C(N)=O)CC(C)(C)OC3)CC1	63*	-5	105	101	110	3	-2	90*
S=C(NCc1cccs1)Nc1ccccc1	4	6	111	104	103	-1	.	.
COc1ccc(C2CCCCC2SCC(=O)O)cc1OC (stereo unspecified)	.	.	.	94	.	.	.	.
COC(=O)[C@@H](Cc1c[nH]c2ccccc12)NCc1cccc(B(O)O)c1	.	.	.	159	.	.	.	.
N=C(N)c1ccc(/C=C/c2ccc(C(=N)N)cc2O)cc1	84*	-31	66	115	95	-11	0	110*
COc1ccc2nc3oc(C(=O)NC4CCN(Cc5ccccc5)CC4)cc3cc2c1	58*	19	104	109	121	8	0	26
CCn1c(O)c(N=NC(=S)NCC2CCCO2)c2ccccc21 (stereo unspecified)	77*	0	100	98	99	0	2	95*
SMILES	UBC13 inh	Apaf1 inhib	MEKK3 PB1 HTS	Pemphigus Ab inh	MEKK2 WT-MEK5	MEKK2mut PB1 HTS	Casp3 counter	UBC13 confirm
CCCC(C(=O)NC(C)(C)C)N(Cc1ccccc1Cl)C(=O)c1snc(C(N)=O)c1N (stereo unspecified)	49*	13	105	98	99	5	-2	61*
O=C(Oc1ccc(/C=N/NC(=O)c2ccccc2O)cc1)c1ccccc1	-1	-2	103	101	98	3	.	.
N#CCCN(C(=O)COC(=O)c1ccc2c(=O)n3c(nc2c1)CCC3)c1ccccc1	-1	-5	102	99	102	-5	.	.
Cc1cccc(/N=C/c2sc3ccccc3c2O)n1	-46	5	97	94	101	-1	.	.
COc1nc(NCCc2ccc(OC)c(OC)c2)nc(OC)n1	-5	4	103	.	105	10	.	.
CCN(CC)CCNC(=O)c1cc2c(=O)n(C)c3ccccc3c2s1	55*	2	101	93	106	1	1	62*
Cn1nc(C(F)(F)F)c(-c2ccc(F)cc2)c1NC(=O)c1ccco1	5	-10	112	105	104	13	.	.
C#CCOCCOCCOCCNc1nc(N2CCN(C(=O)[C@H](CO)n3cc([C@@H](N)C(C)C)nn3)CC2)nc(N2CCN(C(=O)[C@H](CCC(=O)O)n3cc([C@@H](N)CCCCN)nn3)CC2)n1	45*	12	.	94	.	.	-1	47*
Nc1c(Cl)ncnc1N/N=C/c1cccc(O)c1	62*	-14	89	98	91	3	81*	-8
Cc1cc(C(=O)NNC(=S)NC(=O)/C=C/c2ccccc2Cl)n[nH]1	92*	-1	110	118	108	12	-6	89*
O=C(CN1C(=O)NC2(CCCC2)C1=O)NCCC1=CCCCC1	97*	-11	101	104	100	16	-1	6
